In one assay the target is T1, Adenosine receptor A3 (Homo sapiens, UniProt P0DMS8).
T1 sequence (P0DMS8 whole entry): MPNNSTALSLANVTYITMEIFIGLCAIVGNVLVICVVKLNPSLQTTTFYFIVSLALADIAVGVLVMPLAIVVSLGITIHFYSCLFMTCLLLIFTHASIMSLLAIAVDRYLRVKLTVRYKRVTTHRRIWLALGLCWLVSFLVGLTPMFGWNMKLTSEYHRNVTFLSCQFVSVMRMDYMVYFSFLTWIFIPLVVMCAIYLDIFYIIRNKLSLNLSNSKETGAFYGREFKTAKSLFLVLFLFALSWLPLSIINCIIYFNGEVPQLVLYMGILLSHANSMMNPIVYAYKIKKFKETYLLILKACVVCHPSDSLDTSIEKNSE
The experiment in a line: (§1) Displacement of [125I]AB-MECA from human adenosine A3 receptor expressed in CHO cells. The class given is cell-based. The gist of the method: (§2)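 Membranes from CHO cells expressing hA3, 50 µg protein/assay, pretreated with adenosine deaminase. Incubated with [¹²⁵I]AB-MECA in 50 mM Tris-HCl, 10 mM MgCl₂, 1 mM EDTA, pH 7.4, at 6–8 concentrations of test compound, 60 min at 37 °C. Nonspecific binding defined with 1 µM AB-MECA. GF/B filtration. Ki obtained by Cheng–Prusoff. Mean ± SEM of 3–4 experiments in duplicate.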
In general terms: In a radioligand displacement assay an active substance lowers the binding of a labelled ligand.

Assay [1] deals with T2, Adenosine receptor A3 (Homo sapiens) (UniProt P0DMS8).
T2 sequence (whole entry): T1 sequence (P0DMS8 whole entry)
Described as §1. The class given is cell-based. In a few lines:
as §2

For a further assay, the target named is T3, Adenosine receptor A1 (Homo sapiens, UniProt P30542).
T3 sequence (P30542 whole entry): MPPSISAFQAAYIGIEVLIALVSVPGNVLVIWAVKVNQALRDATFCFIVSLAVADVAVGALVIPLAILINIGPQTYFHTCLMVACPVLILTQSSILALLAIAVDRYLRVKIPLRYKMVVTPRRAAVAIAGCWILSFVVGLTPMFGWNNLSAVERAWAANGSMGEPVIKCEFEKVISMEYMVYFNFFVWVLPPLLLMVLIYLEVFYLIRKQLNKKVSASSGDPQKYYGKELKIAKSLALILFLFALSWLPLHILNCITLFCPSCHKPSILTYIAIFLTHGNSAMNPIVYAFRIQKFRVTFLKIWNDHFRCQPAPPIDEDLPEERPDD
Briefly: (§3) Displacement of [3H]CHA from human adenosine A1 receptor expressed in CHO cells. The class given is cell-based. The gist of the method:
(§4)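 Membranes from hA1 CHO cells, 50 µg protein/assay, pretreated with adenosine deaminase. Incubated with 1 nM [³H]CHA in 50 mM Tris-HCl pH 7.4 at 6–8 concentrations, 150 min at 25 °C. Nonspecific binding defined with 10 µM CHA. GF/B filtration and scintillation counting. Ki obtained by Cheng–Prusoff. Mean ± SEM of 3–4 experiments in duplicate.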

Another assay deals with Adenosine receptor A2a (Homo sapiens, UniProt P29274). The experiment in a line: Displacement of [3H]CGS-21680 from human adenosine A2A receptor expressed in CHO cells. The class given is cell-based.
Another assay concerns the target T4, Adenosine receptor A2b (Homo sapiens, UniProt P29275).
T4 sequence (P29275 whole entry): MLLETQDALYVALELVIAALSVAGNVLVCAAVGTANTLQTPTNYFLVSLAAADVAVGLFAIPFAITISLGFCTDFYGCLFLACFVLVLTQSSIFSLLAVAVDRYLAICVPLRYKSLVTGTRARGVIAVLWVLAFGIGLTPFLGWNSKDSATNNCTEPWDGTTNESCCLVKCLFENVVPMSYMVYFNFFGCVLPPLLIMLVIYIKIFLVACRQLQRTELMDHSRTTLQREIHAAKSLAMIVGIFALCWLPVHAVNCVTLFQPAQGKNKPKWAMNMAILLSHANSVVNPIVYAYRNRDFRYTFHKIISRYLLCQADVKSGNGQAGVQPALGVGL
The experiment in a line: (§5) Activity at human adenosine A2B receptor expressed in CHO cells assessed as stimulation of cAMP levels. The class given is functional, cell-based. In a few lines:
(§6)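 Whole CHO cells transfected with human A2B (1 × 10⁶ cells/assay), preincubated 10 min at 37 °C with adenosine deaminase 2 IU/mL and Ro 20-1724 as PDE inhibitor. Ligands (1 nM to 10 µM) were then added for 5 min. Stopped with cold 6% TCA and ether-extracted. cAMP measured by competition binding to bovine adrenal binding protein with [³H]cAMP. Mean ± SEM of 3–4 experiments in duplicate.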
For orientation: Cyclic AMP is a second messenger, typically raised through Gs and lowered through Gi signalling.

Assay [2] deals with T5, Adenosine receptor A2b (Homo sapiens) (UniProt P29275).
T5 sequence (whole entry): T4 sequence (P29275 whole entry)
The assay is described as §5. The class given is functional, cell-based. Further details: concentration or dose not given beside the values. In a few lines: as §6

The target in assay [3] is T6, Adenosine receptor A1 (Homo sapiens) (UniProt P30542).
T6 sequence (whole entry): T3 sequence (P30542 whole entry)
The description is as §3. The class given is cell-based. In a few lines: as §4

Each structure is given as a SMILES string. Where only a bound is given, the exact number is not on record here.

Chain of Adenosine receptor A2a (P29274 whole entry): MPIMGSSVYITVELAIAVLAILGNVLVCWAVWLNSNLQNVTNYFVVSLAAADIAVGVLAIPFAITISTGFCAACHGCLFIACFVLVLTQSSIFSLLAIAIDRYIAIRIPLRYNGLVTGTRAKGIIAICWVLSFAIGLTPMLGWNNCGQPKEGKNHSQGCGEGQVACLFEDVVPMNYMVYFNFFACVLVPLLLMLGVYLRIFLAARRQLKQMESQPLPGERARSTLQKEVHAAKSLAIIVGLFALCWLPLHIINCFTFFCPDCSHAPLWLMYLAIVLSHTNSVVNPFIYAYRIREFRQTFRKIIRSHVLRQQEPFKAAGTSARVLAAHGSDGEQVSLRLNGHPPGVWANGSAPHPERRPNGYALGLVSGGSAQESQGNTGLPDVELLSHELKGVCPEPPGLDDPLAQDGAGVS

As for `CCNC(=O)[C@H]1O[C@@H](n2cnc3c(NNC(=O)c4ccc(C)s4)nc(Cl)nc32)[C@H](O)[C@@H]1O`, the Ki (as a rule, a dissociation constant, usually derived from enzyme kinetics or from competition with a known ligand) was greater than 5 µM at Adenosine receptor A3, 2.6 µM at Adenosine receptor A1 and 4.1 µM on Adenosine receptor A2a. In assay [1], the Activity was found to be 17%.

In turn, `CCNC(=O)[C@H]1O[C@@H](n2cnc3c(NNC(=O)Cc4cccs4)nc(Cl)nc32)[C@H](O)[C@@H]1O` gave a Ki at Adenosine receptor A3 of 0.025 µM.

Turning to `CCNC(=O)[C@H]1O[C@@H](n2cnc3c(NNC(=O)c4ccc(Br)o4)ncnc32)[C@H](O)[C@@H]1O`, the figures for the Ki on Adenosine receptor A3, on Adenosine receptor A1 and on Adenosine receptor A2a were greater than 5 µM, 0.78 µM and 1.2 µM, respectively. In assay [1], this compound had an Activity of 13%. At Adenosine receptor A2b, the concentration giving a half-maximal response (EC50) (in general, the concentration giving half of the maximal effect) was 0.369 µM.

As for `CCNC(=O)[C@H]1O[C@@H](n2cnc3c(NNC(=O)c4ccc(Cl)cc4)ncnc32)[C@H](O)[C@@H]1O`, the Ki on Adenosine receptor A3, at Adenosine receptor A1 and at Adenosine receptor A2a was greater than 5 µM each time. The Activity in assay [1] was 20%; in assay [2] it was 6%; in assay [3] it was 5%; on Adenosine receptor A2a, 8%. In addition, the EC50 on Adenosine receptor A2b was greater than 5 µM.

On to `CCNC(=O)[C@H]1O[C@@H](n2cnc3c(NNC(=O)c4ccccc4)ncnc32)[C@H](O)[C@@H]1O`, for which the inhibition constant (Ki) on Adenosine receptor A3, at Adenosine receptor A1 and on Adenosine receptor A2a was greater than 5 µM each time. In addition, the Activity in assay [1] was 8%; in assay [2] it was 10%; in assay [3], 35%; on Adenosine receptor A2a, 18%. Further, the EC50 at Adenosine receptor A2b is greater than 5 µM.

`CCNC(=O)[C@H]1O[C@@H](n2cnc3c(NNC(=O)c4cccnc4)ncnc32)[C@H](O)[C@@H]1O`: the Ki at Adenosine receptor A3, on Adenosine receptor A1 and on Adenosine receptor A2a was greater than 5 µM each time. The Activity in assay [1] is 17%; in assay [2], 9%; in assay [3], 11%; at Adenosine receptor A2a it was 7%. Moreover, at Adenosine receptor A2b, the EC50 is greater than 5 µM.

For `CCNC(=O)[C@H]1O[C@@H](n2cnc3c(NNC(=O)c4ccsc4)nc(Cl)nc32)[C@H](O)[C@@H]1O`, the values for the inhibition constant (Ki) at Adenosine receptor A3 and on Adenosine receptor A2a were greater than 5 µM and 3.3 µM, respectively. For the same compound, the Activity in assay [1] was 18%.

For the compound `CCNC(=O)[C@H]1O[C@@H](n2cnc3c(NNC(=O)c4ccc(C)o4)ncnc32)[C@H](O)[C@@H]1O`, the Ki at Adenosine receptor A3 was greater than 5 µM; on Adenosine receptor A2a, 1.6 µM. The Activity in assay [1] was found to be 15%.

With `CCNC(=O)[C@H]1O[C@@H](n2cnc3c(NNC(=O)c4sccc4C)nc(Cl)nc32)[C@H](O)[C@@H]1O`, the Ki at Adenosine receptor A3 is greater than 5 µM; on Adenosine receptor A1, 1.6 µM; on Adenosine receptor A2a, 3.8 µM. Besides, the Activity in assay [1] was determined as 9%.

Take `CCNC(=O)[C@H]1O[C@@H](n2cnc3c(NNC(=O)c4nc([N+](=O)[O-])cn4C)ncnc32)[C@H](O)[C@@H]1O`: the Ki at Adenosine receptor A3, on Adenosine receptor A1 and on Adenosine receptor A2a was greater than 5 µM in each case. Also, the Activity in assay [1] was 11%; in assay [2], 14%; in assay [3], 7%; at Adenosine receptor A2a, 12%. Moreover, the EC50 on Adenosine receptor A2b is greater than 5 µM.

Take `CCNC(=O)[C@H]1O[C@@H](n2cnc3c(NNC(=O)c4ccco4)ncnc32)[C@H](O)[C@@H]1O`: the values for the Ki on Adenosine receptor A3, at Adenosine receptor A1 and at Adenosine receptor A2a were greater than 5 µM, 1.05 µM and 1.55 µM, respectively. For the same compound, the Activity in assay [1] was 23%; in assay [2] (filed as agonist), “Agonist”.

In the case of `CCNC(=O)[C@H]1O[C@@H](n2cnc3c(NNC(=O)c4ccccc4)nc(Cl)nc32)[C@H](O)[C@@H]1O`, the Ki on Adenosine receptor A3, at Adenosine receptor A1 and on Adenosine receptor A2a was greater than 5 µM throughout. The Activity in assay [1] is 45%; in assay [2] it was 5%; in assay [3], 37%; at Adenosine receptor A2a, 40%. For the same compound, the concentration for a half-maximal effect (EC50) at Adenosine receptor A2b was greater than 5 µM.

Turning to `CCNC(=O)[C@H]1O[C@@H](n2cnc3c(NNC(=O)c4ccc[nH]4)nc(Cl)nc32)[C@H](O)[C@@H]1O`, the values for the inhibition constant Ki on Adenosine receptor A3 and at Adenosine receptor A2a were greater than 5 µM and 3.2 µM, respectively. This compound also showed an Activity in assay [1] of 11%.

`CCNC(=O)[C@H]1O[C@@H](n2cnc3c(NNC(=O)c4cccs4)nc(Cl)nc32)[C@H](O)[C@@H]1O`: the Ki at Adenosine receptor A3 is greater than 5 µM; at Adenosine receptor A2a, 1.7 µM. Besides, the Activity in assay [1] came out at 12%.

Turning to `CCNC(=O)[C@H]1O[C@@H](n2cnc3c(NNC(=O)c4ccc(C)s4)ncnc32)[C@H](O)[C@@H]1O`, the Ki at Adenosine receptor A3 is greater than 5 µM; at Adenosine receptor A1 it was 1.1 µM; on Adenosine receptor A2a, 2.1 µM. For the same compound, the Activity in assay [1] was 19%.

On to `CCNC(=O)[C@H]1O[C@@H](n2cnc3c(NNC(=O)c4cc(C)on4)nc(Cl)nc32)[C@H](O)[C@@H]1O`, for which the Ki at Adenosine receptor A3, at Adenosine receptor A1 and at Adenosine receptor A2a was greater than 5 µM each time. Also, the Activity in assay [1] was determined as 16%; in assay [2] it was 21%; in assay [3] it was 7%; on Adenosine receptor A2a, 3%. In addition, the EC50 at Adenosine receptor A2b is greater than 5 µM.

Take `CCNC(=O)[C@H]1O[C@@H](n2cnc3c(NNC(=O)c4ccco4)nc(Cl)nc32)[C@H](O)[C@@H]1O`: the Ki is greater than 5 µM on Adenosine receptor A3, 3.5 µM on Adenosine receptor A1 and 4.95 µM at Adenosine receptor A2a. The Activity in assay [1] came out at 26%.

For `CCNC(=O)[C@H]1O[C@@H](n2cnc3c(NNC(=O)c4cc(-c5ccccc5)on4)nc(Cl)nc32)[C@H](O)[C@@H]1O`, the inhibition constant Ki at Adenosine receptor A3, on Adenosine receptor A1 and on Adenosine receptor A2a was greater than 5 µM throughout. Besides, the Activity in assay [1] worked out at 15%; in assay [2], 24%; in assay [3], 5%; at Adenosine receptor A2a it was 2%. Besides, the EC50 at Adenosine receptor A2b is greater than 5 µM.
